Measured values taken from ChEMBL document CHEMBL3352168, “Potent, orally available, selective COX-2 inhibitors based on 2-imidazoline core” (Eur J Med Chem, 2014).
Each block holds one compound with its values, some of them ahead of it.

How the values were obtained:
[1] = molecular target: T1, Prostaglandin G/H synthase 1 (Ovis aries) (UniProt P05979); experiment: Inhibition of ovine COX1 using fluorometric substrate at 100 uM by fluorescent inhibitor screening assay
T1 sequence (whole entry): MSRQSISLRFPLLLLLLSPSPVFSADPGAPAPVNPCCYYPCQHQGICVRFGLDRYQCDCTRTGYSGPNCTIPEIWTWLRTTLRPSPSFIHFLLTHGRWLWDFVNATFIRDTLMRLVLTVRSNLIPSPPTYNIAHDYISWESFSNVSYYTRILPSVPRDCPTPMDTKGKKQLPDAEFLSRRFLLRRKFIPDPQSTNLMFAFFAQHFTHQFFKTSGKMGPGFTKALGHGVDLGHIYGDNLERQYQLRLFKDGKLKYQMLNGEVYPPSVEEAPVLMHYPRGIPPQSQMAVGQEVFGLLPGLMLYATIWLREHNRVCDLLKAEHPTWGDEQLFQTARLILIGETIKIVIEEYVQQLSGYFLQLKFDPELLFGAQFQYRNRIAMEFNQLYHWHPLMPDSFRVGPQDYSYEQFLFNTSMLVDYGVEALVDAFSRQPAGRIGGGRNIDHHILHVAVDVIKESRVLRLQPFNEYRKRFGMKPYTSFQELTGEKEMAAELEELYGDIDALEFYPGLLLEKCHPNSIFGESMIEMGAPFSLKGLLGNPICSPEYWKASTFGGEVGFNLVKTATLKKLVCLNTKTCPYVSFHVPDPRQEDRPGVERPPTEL

[2] = molecular target: T2, Prostaglandin G/H synthase 2 (Homo sapiens, UniProt P35354); experiment: Inhibition of human recombinant COX2 using fluorometric substrate by fluorescent inhibitor screening assay
T2 sequence (P35354 whole entry): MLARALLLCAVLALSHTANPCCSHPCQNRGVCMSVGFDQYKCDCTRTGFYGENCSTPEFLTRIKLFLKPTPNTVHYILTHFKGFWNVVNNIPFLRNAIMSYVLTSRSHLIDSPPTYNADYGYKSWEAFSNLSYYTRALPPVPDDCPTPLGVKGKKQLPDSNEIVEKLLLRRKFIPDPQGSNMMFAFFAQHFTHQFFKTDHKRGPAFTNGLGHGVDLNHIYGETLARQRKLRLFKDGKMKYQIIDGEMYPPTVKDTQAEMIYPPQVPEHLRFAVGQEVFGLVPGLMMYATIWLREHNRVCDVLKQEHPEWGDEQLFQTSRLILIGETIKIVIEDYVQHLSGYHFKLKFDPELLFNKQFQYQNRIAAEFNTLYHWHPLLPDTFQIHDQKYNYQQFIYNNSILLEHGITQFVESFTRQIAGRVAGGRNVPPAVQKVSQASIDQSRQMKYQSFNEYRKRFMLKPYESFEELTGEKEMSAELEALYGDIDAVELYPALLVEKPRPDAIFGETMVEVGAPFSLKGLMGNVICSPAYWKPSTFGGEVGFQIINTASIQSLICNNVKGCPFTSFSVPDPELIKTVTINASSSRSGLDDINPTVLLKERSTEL
In short: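 Human recombinant COX-2 in 100 mM Tris-HCl pH 8.0 with heme and ADHP fluorometric substrate; inhibitor added at final […] (units as printed) from DMSO stocks; reaction started with arachidonic acid, 2 min at room temperature. Resorufin fluorescence read at ex 535/em 590 nm; % inhibition vs no-inhibitor activity; IC50 from concentration–inhibition curve, triplicate determinations.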

[3] = molecular target: T3, Prostaglandin G/H synthase 1 (Ovis aries, UniProt P05979); experiment: Inhibition of ovine COX1 using fluorometric substrate by fluorescent inhibitor screening assay
T3 sequence (P05979 whole entry): T1 sequence (whole entry)
In short: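 Ovine COX-1 in 100 mM Tris-HCl pH 8.0 with heme and ADHP fluorometric substrate; inhibitor from DMSO stock, reaction started by arachidonic acid, 2 min at room temperature. Resorufin fluorescence read at ex 535/em 590 nm; percent inhibition calculated against uninhibited activity; reported as % inhibition at 100 (units as printed).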

Plasma [4] = experiment: Half life in C57Bl mouse plasma assessed as aromatization metabolite at 10 mg/kg, po; type: ADME, organism-based; design: dose 10 mg/kg, route oral; settings: in vivo
Plasma [5] = experiment: AUC (0 to 240 mins) in C57Bl mouse plasma assessed as aromatization metabolite at 10 mg/kg, po; type: ADME, organism-based; design: time < 4 hr, dose 10 mg/kg, route oral; settings: in vivo, 4 h
Plasma [6] = experiment: AUC (0 to infinity) in C57Bl mouse plasma assessed as aromatization metabolite at 10 mg/kg, po; type: ADME, organism-based; design: dose 10 mg/kg, route oral, time infinity; settings: in vivo
[7] = Tmax in C57Bl mouse plasma at 10 mg/kg, po; type: ADME, organism-based; design: dose 10 mg/kg, route oral
In short: (§1)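 Male C57Bl mice, about 2 months old, 18.1–23.6 g, fasted overnight, dosed by oral gavage; 4 animals per group plus non-dosed control group; killed by cervical dislocation for blood and whole brain. Plasma precipitated with internal standard; brain homogenized in 67% methanol, centrifuged, spiked with internal standard; quantified by HPLC-MS against blank-brain calibration.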

[8] = AUC (0 to infinity) in C57Bl mouse brain at 10 mg/kg, po; type: ADME, organism-based; design: time infinity, dose 10 mg/kg, route oral; in short: as §1
[9] = AUC (0 to infinity) in C57Bl mouse plasma at 10 mg/kg, po; type: ADME, organism-based; design: time infinity, dose 10 mg/kg, route oral; in short: as §1
[10] = AUC (0 to 240 mins) in C57Bl mouse brain at 10 mg/kg, po; type: ADME, organism-based; design: time < 4 hr, dose 10 mg/kg, route oral; in short: as §1
[11] = Clearance in C57Bl mouse plasma at 10 mg/kg, po; type: ADME, organism-based; design: dose 10 mg/kg, route oral; in short: as §1
Brain [12] = experiment: Half life in C57Bl mouse brain assessed as aromatization metabolite at 10 mg/kg, po; type: ADME, organism-based; design: dose 10 mg/kg, route oral; settings: in vivo
[13] = Cmax in C57Bl mouse plasma at 10 mg/kg, po; type: ADME, organism-based; design: dose 10 mg/kg, route oral; in short: as §1
Plasma [14] = experiment: Tmax in C57Bl mouse plasma assessed as aromatization metabolite at 10 mg/kg, po; type: ADME, organism-based; design: dose 10 mg/kg, route oral; settings: in vivo
Plasma [15] = experiment: Volume of distribution at steady state in C57Bl mouse plasma at 10 mg/kg, po; type: ADME, organism-based; design: dose 10 mg/kg, route oral; settings: in vivo; in short: as §1
Brain [16] = experiment: Cmax in C57Bl mouse brain assessed as aromatization metabolite at 10 mg/kg, po; type: ADME, organism-based; design: dose 10 mg/kg, route oral; settings: in vivo
[17] = Cmax in C57Bl mouse brain at 10 mg/kg, po; type: ADME, organism-based; design: dose 10 mg/kg, route oral; in short: as §1
Brain [18] = experiment: AUC (0 to 240 mins) in C57Bl mouse brain assessed as aromatization metabolite at 10 mg/kg, po; type: ADME, organism-based; design: time < 4 hr, dose 10 mg/kg, route oral; settings: in vivo, 4 h
[19] = Tmax in C57Bl mouse brain at 10 mg/kg, po; type: ADME, organism-based; design: dose 10 mg/kg, route oral; in short: as §1
[20] = Half life in C57Bl mouse brain at 10 mg/kg, po; type: ADME, organism-based; design: dose 10 mg/kg, route oral; in short: as §1
[21] = Half life in C57Bl mouse plasma at 10 mg/kg, po; type: ADME, organism-based; design: dose 10 mg/kg, route oral; in short: as §1
Mus musculus = experiment: Antiinflammatory activity in mouse assessed as reduction in carrageenan-induced inflamed paw volume at 3.7 mg/kg, ip relative to untreated control; type: functional; settings: route intraperitoneal
[22] = AUC (0 to 240 mins) in C57Bl mouse plasma at 10 mg/kg, po; type: ADME, organism-based; design: time < 4 hr, dose 10 mg/kg, route oral; in short: as §1
Brain [23] = experiment: Tmax in C57Bl mouse brain assessed as aromatization metabolite at 10 mg/kg, po; type: ADME, organism-based; design: dose 10 mg/kg, route oral; settings: in vivo
Brain [24] = experiment: AUC (0 to infinity) in C57Bl mouse brain assessed as aromatization metabolite at 10 mg/kg, po; type: ADME, organism-based; design: time infinity, dose 10 mg/kg, route oral; settings: in vivo
Brain [25] = experiment: Drug metabolism in C57Bl mouse brain at 10 mg/kg, po; type: ADME, organism-based; design: dose 10 mg/kg, route oral; settings: in vivo
Plasma [26] = experiment: Drug metabolism in C57Bl mouse plasma at 10 mg/kg, po; type: ADME, organism-based; design: dose 10 mg/kg, route oral; settings: in vivo
Plasma [27] = experiment: Cmax in C57Bl mouse plasma assessed as aromatization metabolite at 10 mg/kg, po; type: ADME, organism-based; design: dose 10 mg/kg, route oral; settings: in vivo

SMILES: CC1CN(c2ccc(S(C)(=O)=O)cc2)C(c2ccc(Cl)cc2)=N1 (racemic)
inhibition [1]: -5.2%
IC50 [2]: > 10 µM

SMILES: CS(=O)(=O)c1ccc(N2CCN=C2c2ccc(Cl)cc2)cc1
inhibition [1]: 3.2%
IC50 [2]: 7.1 µM

SMILES: CS(=O)(=O)c1ccc(N2CCN=C2c2cccc(Cl)c2)cc1
inhibition [1]: 1.4%
IC50 [2]: 8.1 µM

SMILES: COc1ccc(C2=NCCN2c2ccc(S(C)(=O)=O)cc2)cc1Cl
inhibition [1]: 1.2%
IC50 [2]: > 10 µM

SMILES: NS(=O)(=O)c1ccc(N2CCN=C2c2cccc(F)c2)cc1
inhibition [1]: -1.4%
IC50 [2]: 7.2 µM

SMILES: COc1ccc(C2=NCCN2c2ccc(S(C)(=O)=O)cc2)cc1F
inhibition [1]: -1.6%
IC50 [2]: > 10 µM

SMILES: Cc1cn(-c2ccc(S(C)(=O)=O)cc2)c(-c2ccc(Cl)cc2)n1
IC50 [3]: > 100 µM

SMILES: CC1CN(c2ccc(S(N)(=O)=O)cc2)C(c2ccc(Cl)cc2)=N1 (racemic)
inhibition [1]: 3.2%
IC50 [2]: > 10 µM

Further compounds by falling IC50 [2], results first:

inhibition [1]: 11.4%
IC50 [2]: 6.9 µM
SMILES: NS(=O)(=O)c1ccc(N2CCN=C2c2ccc(F)cc2)cc1

inhibition [1]: 6.6%
IC50 [2]: 6.7 µM
SMILES: NS(=O)(=O)c1ccc(N2CCN=C2c2ccc(F)c(F)c2)cc1

inhibition [1]: 3%
IC50 [2]: 6.2 µM
SMILES: COc1ccc(C2=NCCN2c2ccc(S(N)(=O)=O)cc2)cc1Cl

inhibition [1]: 0.4%
IC50 [2]: 3.4 µM
SMILES: NS(=O)(=O)c1ccc(N2CCN=C2c2ccc(Cl)cc2)cc1

inhibition [1]: 12.9%
IC50 [2]: 2.9 µM
SMILES: NS(=O)(=O)c1ccc(N2CCN=C2c2cccc(Br)c2)cc1

inhibition [1]: 1.9%
IC50 [2]: 2.1 µM
SMILES: CS(=O)(=O)c1ccc(N2CCN=C2c2ccc(Cl)c(Cl)c2)cc1

inhibition [1]: 2.7%
IC50 [2]: 1.8 µM
SMILES: NS(=O)(=O)c1ccc(N2CCN=C2c2ccc(Cl)c(C(F)(F)F)c2)cc1

t1/2 (Plasma [4]): 4.65 h
AUC (Plasma [5]): 145573 ng·min/mL
AUC (Plasma [6]): 364739 ng·min/mL
Tmax [7]: 5 min
AUC(0-inf) [8]: 525 ng·h/mL
AUC(0-inf) [9]: 12700 ng·h/mL
AUC(0-t) at 4 h [10]: 491 ng·h/mL
CL/F [11]: 13 mL/min/kg
t1/2 (Brain [12]): 1.87 h
Cmax [13]: 6140 ng/mL
Tmax (Plasma [14]): 2 h
Vdss (Plasma [15]): 1.22 L/kg
Cmax (Brain [16]): 33 ng/mL
Cmax [17]: 267 ng/mL
AUC (Brain [18]): 5969 ng·min/mL
inhibition [1]: 8.7%
Tmax [19]: 0.5 h
half-life [20]: 0.967 h
half-life [21]: 1.08 h
AUC(0-t) at 4 h [22]: 11700 ng·h/mL
Tmax (Brain [23]): 2 h
AUC (Brain [24]): 8533 ng·min/mL
Drug metabolism (Brain [25]): metabolite_detected
IC50 [2]: 0.3 µM
Drug metabolism (Plasma [26]): metabolite_detected
Cmax (Plasma [27]): 735 ng/mL
SMILES: NS(=O)(=O)c1ccc(N2CCN=C2c2ccc(Cl)c(Cl)c2)cc1
inhibition in vivo at 3.7 mg/kg (Mus musculus): 56%
